Only a selection was taken, and hits are over-represented in it overall.
HCT116 PTEN-null – growth suppression of PTEN-null HCT116, primary screen, cell-based, CellTiter-Glo; viability, % at 10 µM; HCT116 PTEN-null viability, 60 h; active compounds read low; 1.2% of 140,000 active;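 active = viability at or below a set limit, 4 SD under the median of all tested compounds, cut at about 3.7% in these data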;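 also: PTEN knockout HCT116 line with beta catenin targeted HCT116 as companion control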
Fibroblast inh – antiproliferative effect on LL 47 fibroblasts – human, LL 47 cells, CellTiter-Glo luminescence, primary screen | viability, % at 10 µM | 1.1% of 85,000 active | LL 47 human lung fibroblast viability, ATP luminescence; active compounds read low | AID 719, 2007;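 active = viability at or below 50% in the single dose screen; inactive = viability above 50%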;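 also: compound exposure lasted 72 h before the ATP readout; 100% = median luminescence of untreated cell-only wells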
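Material: human LL 47 lung fibroblast cells; quantity: 1,150 cells/well; medium: IMEM plus 15% FBS; doses: 0.1% DMSO in all compound wells; timing: overnight attachment after seeding, then 72 h compound exposure at 37 °C; detection: CellTiter-Glo luminescence; measure: % viability of median cell-only signal; controls: cell-only wells, no compound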
bCat KO growth – primary screen for growth suppressors in beta-catenin knockout HCT116 cells (colon tumor, human); HCT116 beta-catenin knockout viability, CellTiter-Glo, 60 h; active compounds read low; viability, % at 10 µM; 1.5% of 140,000 active;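 active = viability at or under a set limit, the compound median less 4 SD, cut at about 6% in these data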;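 also: 0% = Hyamine 1622 control at 20 µM and 100% = untreated cell control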
H69AR inhibit – proliferation blockers of H69AR lung cancer cells, primary screen, cell-based, human, 86K library; H69AR lung tumor viability, ATP luminescence, 72 h; active compounds read low; viability, % at 10 µM; 6% of 85,000 active;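 active = viability at or below 40%; inactive = viability above 40%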;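 also: multidrug resistant small cell line overexpressing MRP-1 efflux transporter; 100% = mean luminescence of untreated control wells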
HUVEC prolif 384 – inhibitors of HUVEC proliferation, primary screen, cell-based, 384-well; CellTiter-Glo luminescence, 72 h; active compounds read low; AID 648, 2007; viability, % at 10 µM (by protocol); 1.1% of 86,000 active;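 active = viability at or below 30%; inactive = viability above 30%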;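 also: 100% = median luminescence of DMSO-only cell control wells on each plate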
Active calls of the source: *; x = no result shown.

SMILES | HCT116 PTEN-null | Fibroblast inh | bCat KO growth | H69AR inhibit | HUVEC prolif 384
CCN(CC)CCn1c(=N)n(CCOc2ccccc2)c2ccccc21 | 21.6 | 32.5* | 19.3 | 10.2* | 64.4
CCc1ccc(OCC(=O)Nc2cc(S(=O)(=O)CC)ccc2O)cc1 | 94.5 | x | 96.9 | x | x
CCN(CC)c1ccc(/C=C2/SC(=O)N(C(C)C)C2=O)o1 | 5.2 | x | 5.6* | x | x
COc1ccc(OC)c(/C=C/C(=O)c2ccc(Cl)cc2)c1 | 3.1* | x | 2.9* | x | x
CCc1ccc(-c2nc(CN3CCC(C(=O)N4CCN(c5ccccc5)CC4)CC3)c(C)o2)cc1 | 2.4* | 73.7 | 2.0* | 1.2* | 3.5*
COc1cccc2sc(Nc3nc(-c4ccccn4)cs3)nc12 | 2.6* | x | 4.3* | x | x
C=COC(=O)CSc1nc(-c2cccs2)ccc1C#N | 77.0 | 102.2 | 96.1 | 84.8 | 83.0
CCOc1ccc2nc(-c3ccccc3)[nH]c2c1 | 15.9 | 54.1 | 12.3 | 24.0* | 57.9
Cc1ccc2c(c1)cc(CN(Cc1ccco1)C(=O)COc1ccccc1)c1nnnn12 | 73.0 | 102.1 | 78.6 | 37.7* | 84.2
FC(F)(F)c1nnc2c(Sc3ccccc3)nc3ccc(Cl)cc3n12 | 4.4 | x | 3.6* | x | x
CC(=O)c1sc(NC(=O)C2(F)C(F)(F)C(F)(F)C(F)(F)C(F)(F)C2(F)F)nc1C | 12.7 | 54.1 | 16.1 | 12.5* | 45.1
O=C(Nc1ccc(C(O)(C(F)(F)F)C(F)(F)F)cc1)c1ccc(Cl)c([N+](=O)[O-])c1 | 1.8* | x | 1.6* | x | x
CCN(CC(=O)Nc1cc(C)nn1-c1nc(C)cc(C)n1)Cc1ccccc1 | 52.5 | 73.2 | 56.4 | 13.9* | 51.4
COCCOc1cc(Nc2nnc(C(F)(F)F)s2)c(Cl)cc1Cl | 85.1 | 100.5 | 69.2 | 13.2* | 65.6
C=CCn1c(SCC(=O)NCc2ccc3c(c2)OCO3)nc2scc(-c3ccc(F)cc3)c2c1=O | 73.2 | x | 62.8 | x | x
COc1ccc(/C=N/NC(=O)CC2N=C(Cc3ccccc3)NNC2=O)cc1OC (stereo not drawn) | 100.0 | x | 91.8 | x | x
CCSc1nc2ccccc2n1C(=O)/C=C/c1ccc(OC)c(OC)c1 | 4.8 | x | 5.4* | x | x
COc1cccc(-c2cc(C(F)(F)F)n3ncc(C(=O)NCC4CCCO4)c3n2)c1 (stereo not drawn) | 76.8 | 104.0 | 76.5 | 59.7 | 70.3
CC1(C(=O)NC2CCCCCCC2)CCC(=O)N1Cc1cccs1 (stereo not drawn) | 99.8 | 91.1 | 92.1 | 93.7 | 104.6
CCOC(=O)c1cc2c(=O)n3cccc(C)c3nc2n(Cc2ccco2)c1=NC(=O)c1ccccc1 | 57.1 | 95.5 | 35.4 | 24.7* | 78.9
CCc1ccc(C2C(C#N)=C(N)C(C#N)(C#N)C3=CCC(C(C)(C)C)CC32)cc1 (stereo not drawn) | 57.6 | 64.2 | 56.5 | 78.6 | 2.3*
COc1cc(/C=N/O)cc(Br)c1OCc1ccc(Cl)cc1 | 70.8 | x | 69.0 | x | x
COCCn1c(=NC(=O)c2cc(Cl)sc2Cl)sc2cc(S(N)(=O)=O)ccc21 | 2.3* | x | 7.7 | x | x
C=CCn1c(N)c(C(=O)NCC2CCCO2)c2nc3ccccc3nc21 (stereo not drawn) | 66.2 | 95.8 | 62.2 | 68.3 | 63.4
C=CCOC(=O)C(C#N)c1nc2ccccc2nc1N1CCC(C(=O)OCC)CC1 (stereo not drawn) | 78.5 | 97.1 | 86.3 | 39.2* | 90.7
SMILES | HCT116 PTEN-null | Fibroblast inh | bCat KO growth | H69AR inhibit | HUVEC prolif 384
CCOC(=O)c1cnn(-c2nc(C)nc3sc4c(c23)CCC4)c1N | x | 81.4 | x | 105.6 | 68.0
COc1ccccc1CN=Cc1[nH]c2ccc(Br)c(Cl)c2c1O | 57.5 | 95.4 | 20.4 | 25.4* | 71.0
O=C(NCCCn1ccnc1)C(=O)NCC1OCCCN1S(=O)(=O)c1ccccc1 (stereo not drawn) | 95.0 | x | 93.8 | x | x
C=CCn1c(=N)n(CC(O)COc2ccccc2OC)c2ccccc21 (stereo not drawn) | 75.4 | 94.1 | 60.1 | 74.5 | 79.3
O=S(=O)(c1ccccc1)n1ccc2cccnc21 | 81.0 | x | 81.5 | x | x
CCOC(=O)CSc1nc2ccccc2c(=O)n1CCC(=O)NCCc1ccc(OC)c(OC)c1 | 3.2* | 104.2 | 3.2* | 95.1 | 92.8
Cc1ccc(C)c(N2CCN(CCCNC(=O)Cn3cc4c(n3)CCCCC4)CC2)c1 | 1.7* | 83.9 | 2.1* | 50.5 | 21.9*
Cc1cc(=O)[nH]c(SCC(=O)Nc2ccc(Br)cc2)c1C#N | 100.0 | 92.8 | 86.6 | 30.6* | 42.9
O=C(Nc1cnc2ccccc2c1)c1cccnc1 | 103.1 | 102.0 | 100.6 | 7.7* | 105.7
Cc1ccc2c(c1)cc(CN(Cc1ccccc1)C(=O)N(C)C)c1nnnn12 | x | 100.6 | x | 90.7 | 95.2
CC1(C)SC(=S)N(/N=C/c2ccccc2)C1N(O)C(=O)Nc1ccc([N+](=O)[O-])cc1 (stereo not drawn) | 48.9 | 86.3 | 60.8 | 37.3* | 86.5
CCn1c(=O)c(C(=O)Nc2ccsc2C(=O)OC)c(O)c2ccccc21 | 4.8 | x | 4.7* | x | x
CCOc1ccc(Cl)cc1S(=O)(=O)n1cnc2ccccc21 | 43.0 | 61.8 | 46.5 | 19.9* | 58.8
Cc1cc(C)n(CCc2nc3c4ccccc4n(CC(=O)Nc4ccc(Cl)cc4F)c(=O)n3n2)n1 | x | 92.8 | x | 85.6 | 57.3
O=[N+]([O-])C(=C1Nc2ccccc2N1)/C(Cl)=C(/Cl)Br | 91.7 | x | 82.4 | x | x
CCCCCOc1ccc(C(=O)C(c2ccccc2)N2CCOCC2)cc1 (stereo not drawn) | 75.6 | 95.4 | 78.5 | 66.6 | 115.7
CCOc1ccc(NCc2cc3c(C(C)(C)C)nn(-c4ccccc4)c3[nH]c2=O)cc1 | 1.2* | x | 2.3* | x | x
O=C(CN1C(=O)COc2ccc(S(=O)(=O)N3CCCC3)cc21)NC1CCCCCCC1 | 88.2 | x | 76.2 | x | x
COc1ccc2c(c1)OC1(C)CC2C(C(=O)c2ccccc2OC)C(=O)N1 (stereo not drawn) | 91.4 | 97.1 | 90.6 | 32.6* | 97.7
CCOc1cc(/C=N/N=C(N)N)ccc1OCc1ccc(Cl)cc1 | 1.2* | x | 1.3* | x | x
O=S(=O)(N/N=C\C=C\c1ccccc1)c1ccc(Cl)cc1 | 73.0 | x | 75.1 | x | x
COc1ccc(NC(=O)NCCCN2CCN(c3cc(C)ccc3C)CC2)cc1 | 1.4* | 89.9 | 1.4* | 61.4 | 73.0
CCOC(=O)c1c(NC(=S)NC(=O)c2ccc(Cn3cc(Cl)cn3)o2)sc2c1CCCCC2 | 5.8 | x | 2.4* | x | x
Cc1ccc2[nH]c3c(c2c1)CCCC3=O | 91.8 | 87.4 | 91.8 | 89.1 | 27.2*
CCn1cc(C(=O)NCCc2ccccc2)c(=O)c2cc(F)c(N3CCN(C)CC3)cc21 | 53.0 | 79.3 | 51.4 | 42.3 | 17.3*
